The record followed here is ChEMBL document CHEMBL4024752, “Noncovalent Protein Arginine Deiminase (PAD) Inhibitors Are Efficacious in Animal Models of Multiple Sclerosis” (J Med Chem, 2017).

Activity calls are given as the source filed them. No cut-off for these calls is given here.

The test system of data set [1] is Mus musculus. Kind of data set: Antiinflammatory activity in MOG (35 to 55 residues)-induced C57BL/6 mouse autoimmune encephalomyelitis model assessed as improvement in physical disability at 50 mg/kg, ip administered daily measured on day 35 post immunization. In kind it is functional, organism-based. In short, it runs like this:
(§1)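 Female C57BL/6 mice, 8 weeks old, were immunized s.c. with 100 µg MOG peptide in CFA, plus 400 ng pertussis toxin i.p. at immunization and again at 48 h. Daily i.p. dosing at 50 mg/kg in PBS (pH 7.5) began at clinical score 2 and continued up to 60 days. Controls got an equal volume of PBS (n=5 vs 7). Clinical score and body weight were recorded daily.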

Data set [2] has as its system Mus musculus. Kind of data set: Antiinflammatory activity in MOG (35 to 55 residues)-induced C57BL/6 mouse autoimmune encephalomyelitis model assessed as survival rate at 50 mg/kg, ip administered daily up to 60 days (reference value: 80%). It is filed as functional. As to conditions: C57BL/6, ip, 1440 h.
Data set [3] has as its system Mus musculus. The data set can be described thus: Antiinflammatory activity in MOG (35 to 55 residues)-induced C57BL/6 mouse autoimmune encephalomyelitis model assessed as reduction in inflammation in spinal cord at 50 mg/kg, ip administered daily measured at day 60 post immunization. It is filed as functional, organism-based. As to conditions: in the assay text read “brain” for “spinal cord”. In a few lines: (§2)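 MOG/CFA-immunized female C57BL/6 mice were treated daily at 50 mg/kg i.p. in PBS from score 2 for up to 60 days; controls received PBS. At study end, brain and spinal cord sections were stained with H&E and Luxol Fast Blue. Inflammation was quantified as inflamed area over total tissue area by positive pixel count.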

Data set [4] relates to Mus musculus. Kind of data set: Antiinflammatory activity in MOG (35 to 55 residues)-induced C57BL/6 mouse autoimmune encephalomyelitis model assessed as reduction in lesions in cerebellum at 50 mg/kg, ip administered daily up to 60 days by LFB/H and E staining based assay. In kind it is functional, organism-based. In short, it runs like this: as §2
The subject of data set [5] is Mus musculus. Kind of data set: Antiinflammatory activity in MOG (35 to 55 residues)-induced C57BL/6 mouse autoimmune encephalomyelitis model assessed as reduction in lesions in olfactory tract at 50 mg/kg, ip administered daily up to 60 days by LFB/H and E staining based assay. In kind it is functional, organism-based. In a few lines:
as §2

For data set [6], the system named is Mus musculus. The data set can be described thus: Antiinflammatory activity in MOG (35 to 55 residues)-induced C57BL/6 mouse autoimmune encephalomyelitis model assessed as reduction in lesions in internal capsule at 50 mg/kg, ip administered daily by LFB/H and E staining based assay. It is filed as functional, organism-based. In a few lines:
as §2

In data set [7] the test system is Mus musculus. The data set can be described thus: Antiinflammatory activity in MOG (35 to 55 residues)-induced C57BL/6 mouse autoimmune encephalomyelitis model assessed as reduction in accumulation of CD3 positive T-cells in brain at 50 mg/kg, ip administered daily up to 60 days by immunohistochemistry. It is filed as functional, organism-based. In short, it runs like this:
(§3)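 MOG/CFA-immunized female C57BL/6 mice were dosed daily at 50 mg/kg i.p. in PBS from score 2 for up to 60 days; PBS controls n=5, treated n=7. Brain sections were immunostained with anti-CD3. Stained cells per µm² were averaged over randomly selected areas.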

In data set [8] the test system is Mus musculus. Kind of data set: Antiinflammatory activity in MOG (35 to 55 residues)-induced C57BL/6 mouse autoimmune encephalomyelitis model assessed as reduction in accumulation of CD3 positive T-cells in internal capsule at 50 mg/kg, ip administered daily up to 60 days by immunohistochemistry. It is filed as functional, organism-based. In short, it runs like this:
as §3

Data set [9] has as its system Mus musculus. Kind of data set: Antiinflammatory activity in MOG (35 to 55 residues)-induced C57BL/6 mouse autoimmune encephalomyelitis model assessed as reduction in accumulation of CD3 positive T-cells in cerebellum at 50 mg/kg, ip administered daily up to 60 days by immunohistochemistry. It is filed as functional, organism-based. In a few lines:
as §3

A short description of data set [10]: Elimination rate constant in C57BL/6 mouse serum at 50 mg/kg, ip administered as single dose measured up to 360 mins by UPLC-MS analysis. It is filed as ADME, organism-based. In a few lines: (§4)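 Healthy female C57BL/6 mice (n = 27, 18–22 g) received one i.p. dose of 50 mg/kg, given as a 10 mg/mL aqueous solution (equimolar HCl, pH raised to 6 with NaHCO3). Blood and brain were sampled at 0, 5, 15, 30, 45, 60, 120, 240 and 360 min, 3 mice per time point. Samples were spiked with benzophenone internal standard, lyophilized, extracted into methanol, and quantified by C18 UPLC-MS.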

Data set [11] in a line: Half life in C57BL/6 mouse serum at 50 mg/kg, ip administered as single dose by UPLC-MS analysis. In kind it is ADME, organism-based. In a few lines:
as §4

Data set [12] can be described thus: Cmax in C57BL/6 mouse serum at 50 mg/kg, ip administered as single dose measured up to 360 mins by UPLC-MS analysis. It is filed as ADME, organism-based. On the set-up: dose 50 mg/kg, route intraperitoneal. In short, it runs like this:
as §4

The nature of data set [13]: Tmax in C57BL/6 mouse serum at 50 mg/kg, ip administered as single dose measured up to 360 mins by UPLC-MS analysis. It is filed as ADME, organism-based. In short, it runs like this: as §4
A short description of data set [14]: AUC (0 to 360 mins) in C57BL/6 mouse serum at 50 mg/kg, ip administered as single dose by UPLC-MS analysis. It is filed as ADME, organism-based. On the set-up: dose 50 mg/kg, time < 6 hr, route intraperitoneal. In short, it runs like this:
as §4

Data set [15] is described as follows: Elimination rate constant in C57BL/6 mouse brain at 50 mg/kg, ip administered as single dose measured up to 360 mins by UPLC-MS analysis. In kind it is ADME, organism-based. In short, it runs like this:
as §4

Data set [16] can be described thus: Half life in C57BL/6 mouse brain at 50 mg/kg, ip administered as single dose by UPLC-MS analysis. It is filed as ADME, organism-based. In a few lines: as §4
The nature of data set [17]: Cmax in C57BL/6 mouse brain at 50 mg/kg, ip administered as single dose measured up to 360 mins by UPLC-MS analysis. It is filed as ADME, organism-based. Details: dose 50 mg/kg, route intraperitoneal. In short, it runs like this:
as §4

Data set [18] is described as follows: Tmax in C57BL/6 mouse brain at 50 mg/kg, ip administered as single dose measured up to 360 mins by UPLC-MS analysis. In kind it is ADME, organism-based. In a few lines:
as §4

Data set [19] can be described thus: AUC (0 to 360 mins) in C57BL/6 mouse brain at 50 mg/kg, ip administered as single dose by UPLC-MS analysis. It is filed as ADME, organism-based. On the set-up: time < 6 hr, dose 50 mg/kg, route intraperitoneal. In short, it runs like this:
as §4

Data set [20] deals with Mus musculus. The data set can be described thus: Toxicity in MOG (35 to 55 residues)-induced C57BL/6 mouse autoimmune encephalomyelitis model assessed as bdoy weight cahnges at 50 mg/kg, ip administered daily up to 60 days. It is filed as organism-based. The settings on record: in vivo, 1440 h. In a few lines: as §1
Data set [21] has as its target Protein-arginine deiminase type-4 (Homo sapiens, UniProt Q9UM07). The data set can be described thus: Inhibition of full length human GST-tagged PAD4 expressed in baculovirus infected Sf9 insect cells preincubated for 30 mins followed by substrate addition measured after 30 mins.
The target in data set [22] is T1, Protein-arginine deiminase type-1 (Homo sapiens, UniProt Q9ULC6).
T1 sequence (Q9ULC6 whole entry): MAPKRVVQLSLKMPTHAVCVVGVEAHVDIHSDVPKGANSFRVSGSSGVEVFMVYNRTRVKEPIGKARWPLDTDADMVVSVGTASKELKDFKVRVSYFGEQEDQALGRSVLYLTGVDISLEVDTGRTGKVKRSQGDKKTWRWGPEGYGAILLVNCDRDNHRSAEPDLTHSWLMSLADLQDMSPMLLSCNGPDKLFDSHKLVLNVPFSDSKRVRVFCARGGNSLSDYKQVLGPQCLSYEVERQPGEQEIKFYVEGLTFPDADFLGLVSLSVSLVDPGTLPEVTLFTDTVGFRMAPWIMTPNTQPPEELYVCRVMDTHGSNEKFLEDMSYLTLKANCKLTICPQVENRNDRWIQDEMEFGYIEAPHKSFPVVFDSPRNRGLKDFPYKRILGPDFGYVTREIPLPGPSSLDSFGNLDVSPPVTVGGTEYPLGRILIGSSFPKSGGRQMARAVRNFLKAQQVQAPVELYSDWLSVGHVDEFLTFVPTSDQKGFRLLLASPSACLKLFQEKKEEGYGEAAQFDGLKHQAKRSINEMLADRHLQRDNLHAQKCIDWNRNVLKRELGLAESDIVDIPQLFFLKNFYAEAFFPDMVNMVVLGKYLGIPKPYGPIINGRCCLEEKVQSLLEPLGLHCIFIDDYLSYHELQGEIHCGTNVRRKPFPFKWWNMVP
Kind of data set: Inhibition of full length human GST-tagged PAD1 expressed in baculovirus infected Sf9 insect cells preincubated for 30 mins followed by substrate addition measured after 30 mins. In a few lines: (§5)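 Colorimetric citrulline assay at 37 °C in 100 mM Tris, 100 mM NaCl, 10 mM CaCl2, 5 mM DTT, pH 7.5, with about 5% DMSO. Enzyme (hPAD1 50 nM, mPAD2 100 nM) was preincubated with inhibitor (0.1–10 mM) for 30 min. Substrate was then added at 5 mM final for a further 30 min. Diacetyl monoxime/thiosemicarbazide reagent was added, samples were boiled 15 min, and A530 was read.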

In data set [23] the target is Protein-arginine deiminase type-2 (Mus musculus, UniProt Q08642). Kind of data set: Inhibition of full length mouse GST-tagged PAD2 expressed in baculovirus infected Sf9 insect cells preincubated for 30 mins followed by substrate addition measured after 30 mins. In a few lines:
as §5

Protein-arginine deiminase type-2, sequence (Q08642 whole entry): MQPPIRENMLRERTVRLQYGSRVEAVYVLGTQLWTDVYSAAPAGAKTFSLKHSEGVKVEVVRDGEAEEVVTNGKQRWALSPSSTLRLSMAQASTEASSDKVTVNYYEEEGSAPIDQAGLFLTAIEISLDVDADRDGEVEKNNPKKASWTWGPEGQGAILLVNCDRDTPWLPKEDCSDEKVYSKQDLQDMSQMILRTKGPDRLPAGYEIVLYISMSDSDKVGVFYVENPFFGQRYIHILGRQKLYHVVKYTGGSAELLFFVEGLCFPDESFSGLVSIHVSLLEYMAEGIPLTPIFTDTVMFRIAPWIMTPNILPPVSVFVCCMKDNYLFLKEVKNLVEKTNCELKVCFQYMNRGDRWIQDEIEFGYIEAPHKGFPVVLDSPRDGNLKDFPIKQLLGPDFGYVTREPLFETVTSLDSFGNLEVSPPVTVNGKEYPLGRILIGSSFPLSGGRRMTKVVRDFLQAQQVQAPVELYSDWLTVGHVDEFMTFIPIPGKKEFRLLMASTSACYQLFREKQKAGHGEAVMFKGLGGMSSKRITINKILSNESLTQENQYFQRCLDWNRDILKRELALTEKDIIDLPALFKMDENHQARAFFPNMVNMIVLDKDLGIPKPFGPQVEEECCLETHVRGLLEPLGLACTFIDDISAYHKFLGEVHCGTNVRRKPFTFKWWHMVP
Protein-arginine deiminase type-4, sequence (Q9UM07 whole entry): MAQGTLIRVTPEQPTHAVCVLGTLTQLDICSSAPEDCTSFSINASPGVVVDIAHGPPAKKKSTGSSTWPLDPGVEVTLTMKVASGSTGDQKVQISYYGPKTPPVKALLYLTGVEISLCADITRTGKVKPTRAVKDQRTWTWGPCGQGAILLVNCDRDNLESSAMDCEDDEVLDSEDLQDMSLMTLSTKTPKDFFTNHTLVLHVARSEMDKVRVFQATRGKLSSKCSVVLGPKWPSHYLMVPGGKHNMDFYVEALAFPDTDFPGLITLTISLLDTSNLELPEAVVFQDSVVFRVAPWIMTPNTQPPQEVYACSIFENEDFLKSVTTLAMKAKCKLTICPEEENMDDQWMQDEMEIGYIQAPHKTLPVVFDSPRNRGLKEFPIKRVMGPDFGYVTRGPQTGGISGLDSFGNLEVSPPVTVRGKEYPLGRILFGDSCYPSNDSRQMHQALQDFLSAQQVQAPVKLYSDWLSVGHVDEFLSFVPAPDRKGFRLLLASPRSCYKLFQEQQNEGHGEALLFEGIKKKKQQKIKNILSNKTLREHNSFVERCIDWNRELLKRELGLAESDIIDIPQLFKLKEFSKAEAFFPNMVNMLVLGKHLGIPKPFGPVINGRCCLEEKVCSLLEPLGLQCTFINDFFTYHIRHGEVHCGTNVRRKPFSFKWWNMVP

Regarding `Cl.Cn1cccc1C(=O)N[C@@H](CCn1ccnc1)C(=O)NCc1ccccc1`, the result in the data set on Mus musculus [1], with Mus musculus [3], with Mus musculus [4], in the data set on Mus musculus [5], in the data set with Mus musculus [6] and in the data set on Mus musculus [7] was Active. Also, the outcome in the data set with Mus musculus [8] and in the data set on Mus musculus [9] was Active. Moreover, the survival at 50 mg/kg in the data set on Mus musculus [2] is 100%. In addition, the figures for the k el at 6 h in [10] and in data set [15] were 0.000333 s⁻¹ and 0.0003 s⁻¹, respectively. For the same compound, the values for the half-life in data set [11] and in data set [16] were 34.8 min and 38.5 min, respectively. Moreover, the Cmax in [12] was 12000 ng/mL; in data set [17] it was 170 ng/mL. The Tmax in data set [13] and in data set [18] was 15 min in each case. Moreover, the AUC(0-t) at 6 h is 8460 ng·h/mL in data set [14] and 105 ng·h/mL in data set [19]. The Activity result with Mus musculus [20] is given as “Non-Toxic”.

In the case of `O=C(N[C@@H](CCn1ccnn1)C(=O)NCc1ccccc1)c1ccco1`, the Ki in data set [21] was 2820 µM; in data set [22] it was 1090 µM; in [23], 282 µM.

With `Cn1cccc1C(=O)N[C@@H](CCn1ccnn1)C(=O)NCc1ccccc1`, the Ki was found to be 112 µM in data set [22] and 71 µM in data set [23].

Broadly, the half-life is how long it takes for the measured level to halve. A low value points to rapid decline. What is called Cmax is the maximum level reached in the sampled fluid or tissue. A word on the Tmax: it is the time from dosing to the highest level. As a reminder, the AUC(0-t) is exposure summed from dosing to a finite time, without extrapolation to infinity. High values mean more exposure, low ones less exposure. Broadly, the Ki is the equilibrium dissociation constant of an inhibitor or competing ligand from its target. Low values mean higher affinity, high ones lower affinity.
